According to PMC6605684 (The Journal of General Physiology, 2019):
“Also recorded” adds a separate entry of the source.

Tests used:
WT-CFTR [1] = target: T1, WT-CFTR (Homo sapiens, UniProt P13569); assay: Inside-out patch-clamp of CFTR currents in transfected CHO cells; format: cell-based; conditions: mean
Summary of the method: (§1)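 CFTR construct and GFP plasmid cotransfected into CHO cells, held at 27°C for 2–6 d. Inside-out patches at room temperature, −30 mV, NMDG-Cl solutions at pH 7.4. Channels preactivated with 25 IU PKA plus 2 mM MgATP, then test compound (max 40 µM) applied in 2 mM ATP. ATP-subtracted steady-state currents normalized to the 3 µM response in the same patch. Hill fit with base 0 and maximum 1; EC50 ± SD of fit; 3–7 patches per point.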

G551D-CFTR = G551D-CFTR (Homo sapiens, UniProt P13569, G551D); assay: as above; format: cell-based
Summary of the method: as §1

D924N-CFTR = D924N-CFTR (Homo sapiens, UniProt P13569, D924N); assay: as above; format: cell-based; conditions: 200 nM VX-770, 2 mM ATP, mean
Summary of the method: as §1

N1138L/G551D-CFTR = N1138L/G551D-CFTR (Homo sapiens, UniProt P13569, G551D/N1138L); assay: as above; format: cell-based; conditions: mean
Summary of the method: as §1

S1141K/G551D-CFTR = S1141K/G551D-CFTR (Homo sapiens, UniProt P13569, G551D/S1141K); assay: as above; format: cell-based; conditions: mean
Summary of the method: as §1

F229A-CFTR = F229A-CFTR (Homo sapiens, UniProt P13569, F229A); assay: as above; format: cell-based; conditions: 200 nM VX-770, mean
Summary of the method: as §1

F236A-CFTR = F236A-CFTR (Homo sapiens, UniProt P13569, F236A); assay: as above; format: cell-based; conditions: 200 nM VX-770, mean
Summary of the method: as §1

Y304A-CFTR = Y304A-CFTR (Homo sapiens, UniProt P13569, Y304A); assay: Inside-out patch-clamp of CFTR currents in transfected CHO cells; format: cell-based; conditions: 200 nM VX-770, mean
Summary of the method: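 Relaxation assay: PKA-preactivated channels in 2 mM ATP at −30 mV exposed to test compound through a fast three-barrel perfusion system (dead time ∼30 ms). Current decay after sudden removal of 3 µM compound fitted with a single exponential to give relaxation time constant τ.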

F312A-CFTR = F312A-CFTR (Homo sapiens, UniProt P13569, F312A); assay: Inside-out patch-clamp of CFTR currents in transfected CHO cells; format: cell-based; conditions: 200 nM VX-770, 30 µM ATP, mean
S182A-CFTR = S182A-CFTR (Homo sapiens, UniProt P13569, S182A); assay: Inside-out patch-clamp of CFTR currents in transfected CHO cells; format: cell-based; conditions: 200 nM VX-770, mean
Summary of the method: as §1

S263A-CFTR = S263A-CFTR (Homo sapiens, UniProt P13569, S263A); assay: as above; format: cell-based; conditions: 200 nM VX-770, mean
Summary of the method: as §1

WT-mCFTR = WT-mCFTR (Mus musculus, UniProt P26361); assay: Inside-out patch-clamp of CFTR currents in transfected CHO cells; format: cell-based; conditions: 200 nM VX-770, 2 mM ATP
Summary of the method: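 Mouse CFTR expressed in CHO cells; inside-out patches. Phosphorylated channels opened by 2 mM ATP before the potentiator was applied (one potentiator at 200 nM). 5 µM CFTRinh-172 added at the end of each recording for baseline.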

F304Y-mCFTR = F304Y-mCFTR (Mus musculus, UniProt P26361, F304Y); assay: Inside-out patch-clamp of CFTR currents in transfected CHO cells; format: cell-based
Summary of the method: as §1

WT-CFTR [2] = target: T1, WT-CFTR; conditions: ref Jih and Hwang, 2013; cited from earlier work

T1 sequence (P13569 whole entry): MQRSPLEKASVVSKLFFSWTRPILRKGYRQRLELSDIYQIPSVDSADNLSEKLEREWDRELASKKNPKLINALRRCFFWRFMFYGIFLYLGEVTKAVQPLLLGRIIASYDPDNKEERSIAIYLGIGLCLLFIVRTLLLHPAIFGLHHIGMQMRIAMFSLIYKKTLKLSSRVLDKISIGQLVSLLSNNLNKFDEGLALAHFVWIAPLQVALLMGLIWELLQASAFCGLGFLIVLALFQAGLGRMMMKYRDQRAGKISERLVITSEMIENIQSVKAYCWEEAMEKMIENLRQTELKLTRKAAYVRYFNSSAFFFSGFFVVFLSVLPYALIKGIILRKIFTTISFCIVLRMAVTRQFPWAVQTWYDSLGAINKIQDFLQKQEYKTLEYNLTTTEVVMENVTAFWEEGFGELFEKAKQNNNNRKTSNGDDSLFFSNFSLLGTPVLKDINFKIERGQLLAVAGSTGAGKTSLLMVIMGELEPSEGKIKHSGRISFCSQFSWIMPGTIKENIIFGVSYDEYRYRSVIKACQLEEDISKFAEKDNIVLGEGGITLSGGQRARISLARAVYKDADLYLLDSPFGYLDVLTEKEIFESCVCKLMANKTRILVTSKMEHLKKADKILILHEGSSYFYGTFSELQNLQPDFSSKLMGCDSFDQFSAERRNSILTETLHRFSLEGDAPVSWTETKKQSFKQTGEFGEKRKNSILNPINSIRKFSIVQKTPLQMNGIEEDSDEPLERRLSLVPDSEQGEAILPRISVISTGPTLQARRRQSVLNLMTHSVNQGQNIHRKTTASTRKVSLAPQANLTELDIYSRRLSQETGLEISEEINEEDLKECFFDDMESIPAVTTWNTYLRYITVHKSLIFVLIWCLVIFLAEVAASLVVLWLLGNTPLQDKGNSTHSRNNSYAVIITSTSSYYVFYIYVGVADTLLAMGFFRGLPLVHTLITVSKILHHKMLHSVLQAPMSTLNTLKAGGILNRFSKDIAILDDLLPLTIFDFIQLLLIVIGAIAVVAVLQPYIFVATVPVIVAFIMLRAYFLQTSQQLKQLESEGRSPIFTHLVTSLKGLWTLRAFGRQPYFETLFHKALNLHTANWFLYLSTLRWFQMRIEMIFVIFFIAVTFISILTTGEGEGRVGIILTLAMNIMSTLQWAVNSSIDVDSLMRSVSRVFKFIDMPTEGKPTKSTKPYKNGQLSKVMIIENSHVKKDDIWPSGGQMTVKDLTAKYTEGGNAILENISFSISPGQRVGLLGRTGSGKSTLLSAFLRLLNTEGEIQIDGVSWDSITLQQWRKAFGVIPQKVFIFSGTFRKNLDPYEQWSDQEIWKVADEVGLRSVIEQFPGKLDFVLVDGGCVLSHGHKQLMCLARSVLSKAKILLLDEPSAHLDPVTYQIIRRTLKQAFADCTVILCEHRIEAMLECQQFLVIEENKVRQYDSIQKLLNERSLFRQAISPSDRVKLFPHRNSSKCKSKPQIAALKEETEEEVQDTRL
Chain of S263A-CFTR (P13569 whole entry S263A): as the sequence (P13569 whole entry) above, with S263A counted along it
Chain of S182A-CFTR (P13569 whole entry S182A): as the sequence (P13569 whole entry) above, with S182A counted along it
Chain of G551D-CFTR (P13569 whole entry G551D): as the sequence (P13569 whole entry) above, with G551D counted along it
Chain of F312A-CFTR (P13569 whole entry F312A): as the sequence (P13569 whole entry) above, with F312A counted along it
Chain of F304Y-mCFTR (P26361 whole entry F304Y): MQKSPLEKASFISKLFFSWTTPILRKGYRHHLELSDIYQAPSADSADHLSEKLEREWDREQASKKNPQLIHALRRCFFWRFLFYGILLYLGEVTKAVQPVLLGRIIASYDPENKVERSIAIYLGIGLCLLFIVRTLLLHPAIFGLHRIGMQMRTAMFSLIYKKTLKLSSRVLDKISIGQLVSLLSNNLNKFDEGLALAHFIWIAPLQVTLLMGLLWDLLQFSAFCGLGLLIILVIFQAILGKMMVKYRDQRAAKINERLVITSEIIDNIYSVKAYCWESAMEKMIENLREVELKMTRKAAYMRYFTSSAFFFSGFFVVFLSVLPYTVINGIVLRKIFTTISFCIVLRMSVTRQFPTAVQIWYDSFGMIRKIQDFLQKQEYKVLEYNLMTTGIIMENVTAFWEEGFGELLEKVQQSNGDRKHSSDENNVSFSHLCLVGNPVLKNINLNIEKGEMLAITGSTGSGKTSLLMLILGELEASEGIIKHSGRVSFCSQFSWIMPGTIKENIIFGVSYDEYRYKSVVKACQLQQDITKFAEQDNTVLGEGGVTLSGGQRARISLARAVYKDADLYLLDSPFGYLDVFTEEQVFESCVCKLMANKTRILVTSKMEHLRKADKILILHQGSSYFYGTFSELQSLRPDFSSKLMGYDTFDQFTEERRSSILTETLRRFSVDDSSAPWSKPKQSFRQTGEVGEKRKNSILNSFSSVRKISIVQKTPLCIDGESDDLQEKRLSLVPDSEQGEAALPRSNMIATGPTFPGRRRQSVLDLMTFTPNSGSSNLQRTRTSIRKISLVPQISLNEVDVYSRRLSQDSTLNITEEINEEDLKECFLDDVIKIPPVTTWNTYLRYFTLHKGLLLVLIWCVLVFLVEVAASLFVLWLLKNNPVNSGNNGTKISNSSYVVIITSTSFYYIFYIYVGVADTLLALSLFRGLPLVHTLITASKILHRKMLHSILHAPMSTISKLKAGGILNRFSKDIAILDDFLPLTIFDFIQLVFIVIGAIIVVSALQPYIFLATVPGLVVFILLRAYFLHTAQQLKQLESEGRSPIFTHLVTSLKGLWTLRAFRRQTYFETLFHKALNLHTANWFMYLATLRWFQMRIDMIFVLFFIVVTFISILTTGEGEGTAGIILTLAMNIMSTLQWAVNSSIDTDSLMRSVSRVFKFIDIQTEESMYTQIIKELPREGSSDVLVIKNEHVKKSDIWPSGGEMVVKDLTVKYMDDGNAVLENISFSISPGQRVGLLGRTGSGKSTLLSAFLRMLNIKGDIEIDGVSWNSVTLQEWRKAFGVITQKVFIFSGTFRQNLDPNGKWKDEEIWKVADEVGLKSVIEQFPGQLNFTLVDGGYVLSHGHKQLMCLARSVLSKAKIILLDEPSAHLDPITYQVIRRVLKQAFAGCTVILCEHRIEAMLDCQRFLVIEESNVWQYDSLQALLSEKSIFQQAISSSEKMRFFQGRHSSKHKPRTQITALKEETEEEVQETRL
Chain of D924N-CFTR (P13569 whole entry D924N): as the sequence (P13569 whole entry) above, with D924N counted along it
Chain of Y304A-CFTR (P13569 whole entry Y304A, the tested form may be a part): as the sequence (P13569 whole entry) above, with Y304A counted along it
Chain of S1141K/G551D-CFTR (P13569 whole entry G551D/S1141K): as the sequence (P13569 whole entry) above, with G551D, S1141K counted along it
Chain of N1138L/G551D-CFTR (P13569 whole entry G551D/N1138L): as the sequence (P13569 whole entry) above, with G551D, N1138L counted along it
Chain of F229A-CFTR (P13569 whole entry F229A): as the sequence (P13569 whole entry) above, with F229A counted along it
Chain of F236A-CFTR (P13569 whole entry F236A): as the sequence (P13569 whole entry) above, with F236A counted along it
Chain of WT-mCFTR (P26361 whole entry): as the sequence (P26361 whole entry F304Y) above, with Y304F counted along it

## CC(C)(C)c1cc(C(C)(C)C)c(NC(=O)c2c[nH]c3ccccc3c2=O)cc1O [VX-770, N-(2,4-di-tert-butyl-5-hydroxyphenyl)-4-oxo-1,4-dihydroquinoline-3-carboxamide]
WT-CFTR [1]; current decay on removal of 200 nM VX-770, 2 mM ATP
  τoff (VX-770): 361 ± 39 s
WT-CFTR [1]; current rise on application of 200 nM VX-770, 2 mM ATP
  τon (VX-770): 6.7 ± 1.2 s
G551D-CFTR; current decay on removal of VX-770, mean
  τoff (VX-770): 68 ± 14 s
G551D-CFTR; current rise on application of VX-770, mean
  τon (VX-770): 5.9 ± 2.4 s
D924N-CFTR
  τoff (VX-770): 115 ± 7 s
  τon (VX-770): 78 ± 18 s
N1138L/G551D-CFTR
  τoff (VX-770): 268 ± 25 s
  τon (VX-770): 18 ± 5 s
S1141K/G551D-CFTR
  τoff (VX-770): 221 ± 50 s
  τon (VX-770): 14 ± 6 s
F229A-CFTR
  τoff (VX-770): 338 ± 49 s
  τon (VX-770): 6.2 ± 1.3 s
F236A-CFTR
  τoff (VX-770): 173 ± 45 s
  τon (VX-770): 19 ± 8 s
Y304A-CFTR
  τoff (VX-770): 18 ± 6 s
  τon (VX-770): 49 ± 11 s
F312A-CFTR
  τoff (VX-770): 38 ± 5 s
  τon (VX-770): 15 ± 1 s
S182A-CFTR
  τoff (VX-770): 343 ± 96 s
  τon (VX-770): 8.2 ± 1.5 s
S263A-CFTR
  τoff (VX-770): 288 ± 68 s
  τon (VX-770): 6.1 ± 1.5 s
WT-mCFTR
  Potentiation of currents by VX-770: fails to potentiate
F304Y-mCFTR
  Potentiation of currents by VX-770: restores the potentiating effects; also recorded: Restoring the effect
WT-CFTR [2]
  Saturating concentration for VX-770: 200 nM
